In ChEMBL document CHEMBL5257020, “Discovery of a 9-mer Cationic Peptide (LTX-315) as a Potential First in Class Oncolytic Peptide” (J Med Chem, 2016):
Where a SMILES comes first, the peptide text is derived from it. [ ]: non-standard residue; d: D form. ξ: configuration not given here. ξBip = NC(Cc1ccc(-c2ccccc2)cc1)C(=O)O; ξDip = NC(C(=O)O)C(c1ccccc1)c1ccccc1

Experiments:
Toledo = assay: Cytotoxicity against human Toledo cells assessed as inhibition of cell proliferation incubated for 4 hrs by MTS assay; format: functional, cell-based
Summary of the method: (§1)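 Cells grown in RPMI-1640 with 2 mM L-glutamine and 10% FBS, plated, then held 24 h at 37 °C. Adherent lines washed once in FBS-free medium. Cells exposed 4 h at 37 °C, 5% CO2 in FBS-free medium to 10 concentrations (1/4 steps, 400 μM top). 1% Triton X-100 served as positive control. MTS/PMS added for 2 h, then OD 490 nm read. IC50 from semilog curves; three independent experiments, quadruplicate wells.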

SK-N-AS = assay: Cytotoxicity against human SK-N-AS cells assessed as inhibition of cell proliferation incubated for 4 hrs by MTS assay; format: functional, cell-based; summary of the method: as §1
MDA-MB-231 = assay: Cytotoxicity against human MDA-MB-231 cells assessed as inhibition of cell proliferation incubated for 4 hrs by MTS assay; format: functional, cell-based; details: MDA-MB-231, 4 h; summary of the method: as §1
Raji = assay: Cytotoxicity against human Raji cells assessed as inhibition of cell proliferation incubated for 4 hrs by MTS assay; format: functional, cell-based; summary of the method: as §1
HCT-15 = assay: Cytotoxicity against human HCT-15 cells assessed as inhibition of cell proliferation incubated for 4 hrs by MTS assay; format: functional, cell-based; details: HCT-15, 4 h; summary of the method: as §1
SK-OV-3 = assay: Cytotoxicity against human SK-OV-3 cells assessed as inhibition of cell proliferation incubated for 4 hrs by MTS assay; format: functional, cell-based; details: SK-OV-3, 4 h; summary of the method: as §1
Malme-3M = assay: Cytotoxicity against human Malme-3M cells assessed as inhibition of cell proliferation incubated for 4 hrs by MTS assay; format: functional, cell-based; summary of the method: as §1
[1] = Cytotoxicity against human Hs 445 cells assessed as inhibition of cell proliferation incubated for 4 hrs by MTS assay; format: functional, cell-based; details: Hs 445, 4 h; summary of the method: as §1
SK-MEL-2 = assay: Cytotoxicity against human SK-MEL-2 cells assessed as inhibition of cell proliferation incubated for 4 hrs by MTS assay; format: functional, cell-based; details: SK-MEL-2, 4 h; summary of the method: as §1
HepG2 = assay: Cytotoxicity against human HepG2 cells assessed as inhibition of cell proliferation incubated for 4 hrs by MTS assay; format: functional, cell-based; details: HepG2, 4 h; summary of the method: as §1
Daudi = assay: Cytotoxicity against human Daudi cells assessed as inhibition of cell proliferation incubated for 4 hrs by MTS assay; format: functional, cell-based; summary of the method: as §1
RPMI-8226 = assay: Cytotoxicity against human RPMI-8226 cells assessed as inhibition of cell proliferation incubated for 4 hrs by MTS assay; format: functional, cell-based; details: RPMI-8226, 4 h; summary of the method: as §1
PANC-1 = assay: Cytotoxicity against human PANC-1 cells assessed as inhibition of cell proliferation incubated for 4 hrs by MTS assay; format: functional, cell-based; details: PANC-1, 4 h; summary of the method: as §1
[2] = Cytotoxicity against human MRC5 cells assessed as inhibition of cell proliferation incubated for 4 hrs by MTT assay; format: toxicity, cell-based
Summary of the method: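 MRC-5 human embryonic lung fibroblasts cultured in MEM with 2 mM L-glutamine and 10% FBS, without antibiotics, at 37 °C in humidified 5% CO2. Cultures were tested for mycoplasma. IC50 from three or more independent measurements, given as mean ± SD.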

HL60/ADR = assay: Cytotoxicity against human HL60/ADR cells assessed as inhibition of cell proliferation incubated for 4 hrs by MTS assay; format: functional, cell-based; summary of the method: as §1
MCF7 [3] = assay: Cytotoxicity against human MCF7 cells assessed as inhibition of cell proliferation incubated for 4 hrs by MTS assay; format: functional, cell-based; details: MCF7, 4 h; summary of the method: as §1
CCRF-CEM = assay: Cytotoxicity against human CCRF-CEM cells assessed as inhibition of cell proliferation incubated for 4 hrs by MTS assay; format: functional, cell-based; summary of the method: as §1
[4] = Cytotoxicity against human MRC5 cells assessed as inhibition of cell proliferation incubated for 4 hrs by MTS assay; format: toxicity, cell-based; summary of the method: as §1
IGROV-1 = assay: Cytotoxicity against human IGROV-1 cells assessed as inhibition of cell proliferation incubated for 4 hrs by MTS assay; format: functional, cell-based; details: IGROV-1, 4 h; summary of the method: as §1
[5] = Cytotoxicity against human HUVEC-C cells assessed as inhibition of cell proliferation incubated for 4 hrs by MTS assay; format: toxicity, cell-based; summary of the method: as §1
HL-60 = assay: Cytotoxicity against human HL-60 cells assessed as inhibition of cell proliferation incubated for 4 hrs by MTS assay; format: functional, cell-based; details: HL-60, 4 h; summary of the method: as §1
[6] = Cytotoxicity against human MINO cells assessed as inhibition of cell proliferation incubated for 4 hrs by MTS assay; format: functional, cell-based; summary of the method: as §1
OVCAR-3 = assay: Cytotoxicity against human OVCAR-3 cells assessed as inhibition of cell proliferation incubated for 4 hrs by MTS assay; format: functional, cell-based; details: OVCAR-3, 4 h; summary of the method: as §1
DU-145 = assay: Cytotoxicity against human DU-145 cells assessed as inhibition of cell proliferation incubated for 4 hrs by MTS assay; format: functional, cell-based; details: DU-145, 4 h; summary of the method: as §1
MDA-MB-435S = assay: Cytotoxicity against human MDA-MB-435S cells assessed as inhibition of cell proliferation incubated for 4 hrs by MTS assay; format: functional, cell-based; summary of the method: as §1
Calu-6 = assay: Cytotoxicity against human Calu-6 cells assessed as inhibition of cell proliferation incubated for 4 hrs by MTS assay; format: functional, cell-based; details: Calu-6, 4 h; summary of the method: as §1
COLO 205 = assay: Cytotoxicity against human COLO 205 cells assessed as inhibition of cell proliferation incubated for 4 hrs by MTS assay; format: functional, cell-based; details: COLO 205, 4 h; summary of the method: as §1
U-937 = assay: Cytotoxicity against human U-937 cells assessed as inhibition of cell proliferation incubated for 4 hrs by MTS assay; format: functional, cell-based; details: U-937, 4 h; summary of the method: as §1
BXPC-3 = assay: Cytotoxicity against human BXPC-3 cells assessed as inhibition of cell proliferation incubated for 4 hrs by MTS assay; format: functional, cell-based; details: BXPC-3, 4 h; summary of the method: as §1
MCF7 [7] = assay: Cytotoxicity against human MCF7 cells transfected with MDR1 assessed as inhibition of cell proliferation incubated for 4 hrs by MTS assay; format: functional, cell-based; details: MCF7, 4 h; summary of the method: as §1
[8] = Cytotoxicity against human U-87 MG cells assessed as inhibition of cell proliferation incubated for 4 hrs by MTS assay; format: functional, cell-based, U-87MG ATCC; summary of the method: as §1
SK-HEP1 = assay: Cytotoxicity against human SK-HEP1 cells assessed as inhibition of cell proliferation incubated for 4 hrs by MTS assay; format: functional, cell-based; details: SK-HEP1, 4 h; summary of the method: as §1
KARPAS-299 = assay: Cytotoxicity against human KARPAS-299 cells assessed as inhibition of cell proliferation incubated for 4 hrs by MTS assay; format: functional, cell-based; details: KARPAS-299, 4 h; summary of the method: as §1
HCT-116 = assay: Cytotoxicity against human HCT-116 cells assessed as inhibition of cell proliferation incubated for 4 hrs by MTS assay; format: functional, cell-based; details: HCT-116, 4 h; summary of the method: as §1
T47D = assay: Cytotoxicity against human T47D cells assessed as inhibition of cell proliferation incubated for 4 hrs by MTS assay; format: functional, cell-based; summary of the method: as §1
A20 = assay: Cytotoxicity against mouse A20 lymphoma cells assessed as inhibition of cell proliferation incubated for 4 hrs by MTT assay; format: functional, cell-based; details: A20, 4 h
Summary of the method: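 Murine A20 cells cultured in RPMI-1640 with 2 mM L-glutamine, 1.5 g/L sodium bicarbonate, 4.5 g/L glucose, 10 mM HEPES, 1.0 mM sodium pyruvate, 0.05 mM 2-mercaptoethanol and 10% FBS, without antibiotics, at 37 °C, 5% CO2. IC50 from three or more independent measurements, given as mean ± SD.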

SU-DHL-1 = assay: Cytotoxicity against human SU-DHL-1 cells assessed as inhibition of cell proliferation incubated for 4 hrs by MTS assay; format: functional, cell-based; details: SU-DHL-1, 4 h; summary of the method: as §1
A549 = assay: Cytotoxicity against human A549 cells assessed as inhibition of cell proliferation incubated for 4 hrs by MTS assay; format: functional, cell-based; details: A549, 4 h; summary of the method: as §1

Structure (SMILES)	IC50 (Toledo) [µM]	IC50 (SK-N-AS) [µM]	IC50 (MDA-MB-231) [µM]	IC50 (Raji) [µM]	IC50 (HCT-15) [µM]	IC50 (SK-OV-3) [µM]	IC50 (Malme-3M) [µM]	IC50 [1] [µM]	IC50 (SK-MEL-2) [µM]	IC50 (HepG2) [µM]	IC50 (Daudi) [µM]	IC50 (RPMI-8226) [µM]	IC50 (PANC-1) [µM]	IC50 at 4 h [2] [µM]	IC50 (HL60/ADR) [µM]	IC50 (MCF7 [3]) [µM]	IC50 (CCRF-CEM) [µM]	IC50 at 4 h [4] [µM]	IC50 (IGROV-1) [µM]	IC50 at 4 h [5] [µM]	further results
NCCCC[C@H](NC(=O)[C@H](Cc1c[nH]c2ccccc12)NC(=O)[C@H](CCCCN)NC(=O)[C@H](CCCCN)NC(=O)C(NC(=O)[C@H](Cc1c[nH]c2ccccc12)NC(=O)[C@H](CCCCN)NC(=O)[C@H](CCCCN)NC(=O)[C@@H](N)Cc1c[nH]c2ccccc12)C(c1ccccc1)c1ccccc1)C(N)=O (stereo partly specified) (H-WKKW[ξDip]KKWK-NH2)	7.7	10.4	13	12.5	12	18.1	12.4	6.5	18.4	20.1	8.1	6	17.1	122	10.5	8.9	7.8	28	19.6	55.5	IC50 (HL-60): 8 µM; IC50 [6]: 9.5 µM; IC50 (OVCAR-3): 13.9 µM; IC50 (DU-145): 12.4 µM; IC50 (MDA-MB-435S): 14.1 µM; IC50 (Calu-6): 6.9 µM; IC50 (COLO 205): 8.7 µM; IC50 (U-937): 5.3 µM; IC50 (BXPC-3): 17.9 µM; IC50 (MCF7 [7]): 11 µM; IC50 [8]: 17.3 µM; IC50 (SK-HEP1): 15.6 µM; IC50 (KARPAS-299): 11.6 µM; IC50 (HCT-116): 10.3 µM; IC50 (T47D): 4.8 µM; IC50 (A20): 16 µM; IC50 (SU-DHL-1): 7.3 µM; IC50 (A549): 10.4 µM
NCCCC[C@H](NC(=O)[C@H](Cc1c[nH]c2ccccc12)NC(=O)[C@H](Cc1c[nH]c2ccccc12)NC(=O)[C@H](CCCCN)NC(=O)[C@H](CCCCN)NC(=O)[C@H](Cc1c[nH]c2ccccc12)NC(=O)C(Cc1ccc(-c2ccccc2)cc1)NC(=O)[C@H](CCCCN)NC(=O)[C@@H](N)CCCCN)C(N)=O (stereo partly specified) (H-KK[ξBip]WKKWWK-NH2)	5.2	6.1	10.8	16.1	13.9	17.7	8.9	4.2	13.4	14.8	6.6	4	10.8	151	7	6.8	7.6	30.9	13.4	37.9	IC50 (HL-60): 6.1 µM; IC50 [6]: 8.4 µM; IC50 (OVCAR-3): 14.3 µM; IC50 (DU-145): 8.8 µM; IC50 (MDA-MB-435S): 11.4 µM; IC50 (Calu-6): 6.1 µM; IC50 (COLO 205): 4.9 µM; IC50 (U-937): 3.8 µM; IC50 (BXPC-3): 8.9 µM; IC50 (MCF7 [7]): 8.4 µM; IC50 [8]: 18.5 µM; IC50 (SK-HEP1): 12.6 µM; IC50 (KARPAS-299): 10 µM; IC50 (HCT-116): 7.6 µM; IC50 (T47D): 4.2 µM; IC50 (A20): 13 µM; IC50 (SU-DHL-1): 4.6 µM; IC50 (A549): 10.3 µM
